From ChEMBL document CHEMBL4145441, “Discovery of N-(5-((5-chloro-4-((2-(isopropylsulfonyl)phenyl)amino)pyrimidin-2-yl)amino)-4-methoxy-2-(4-methyl-1,4-diazepan-1-yl)phenyl)acrylamide (CHMFL-ALK/EGFR-050) as a potent ALK/EGFR dual kinase inhibitor capable of overcoming a variety of ALK/EGFR associated drug resistant mutants in NSCLC” (Eur J Med Chem, 2017)
Calls of active or inactive are those of the source. The rule behind the calls is not given here.

What was measured:
[1] = species on record: Homo sapiens; test: Selectivity ratio of GI50 for inhibition of TEL-fused EGFR C797S mutant (unknown origin) expressed in mouse BAF3 cells assessed as decrease in cell proliferation to GI50 for TEL-fused EGFR (unknown origin) expressed in mouse BAF3 cells assessed as decrease in cell proliferation; assay type: cell-based
[2] = target: T1, Epidermal growth factor receptor (Homo sapiens, UniProt P00533); test: Inhibition of EGFR phosphorylation at Y1068 in human PC9 cells at 30 nM after 4 hrs by immunoblotting method; assay type: cell-based
[3] = target: T1, Epidermal growth factor receptor; test: Inhibition of EGFR in human A549 cells assessed as reduction in EGF-induced 4EBP1 phosphorylation at Thr37/46 site up to 3 uM after 4 hrs by immunoblotting method; assay type: cell-based
[4] = target: ALK tyrosine kinase receptor (Homo sapiens, UniProt Q9UM73, R1275Q); test: Inhibition of recombinant human N-terminal GST/His6-fused ALK R1275Q mutant expressed in Sf9 insect cells using Tyr 1 peptide as substrate after 1 hr by Z-LYTE assay
[5] = target: T1, Epidermal growth factor receptor; test: Inhibition of EGFR in human A549 cells assessed as reduction in EGF-induced P70S6K phosphorylation at Thr389 residue up to 3 uM after 4 hrs by immunoblotting method; assay type: cell-based
[6] = target: T1, Epidermal growth factor receptor; test: Inhibition of EGFR in human PC9 cells assessed as inhibition of ERK-1/2 phosphorylation at Thr202/Tyr204 residues at 30 nM after 4 hrs by immunoblotting method; assay type: cell-based
[7] = target: T2, ALK tyrosine kinase receptor (Homo sapiens, UniProt Q9UM73); test: Inhibition of ALK phosphorylation at Tyr1604 residue in human NCI-H3122 cells harboring EML4-fused ALK at 100 nM after 2 hrs by immunoblot method; assay type: cell-based
Target sequence in this assay (Q9UM73 19-1620 limits assumed): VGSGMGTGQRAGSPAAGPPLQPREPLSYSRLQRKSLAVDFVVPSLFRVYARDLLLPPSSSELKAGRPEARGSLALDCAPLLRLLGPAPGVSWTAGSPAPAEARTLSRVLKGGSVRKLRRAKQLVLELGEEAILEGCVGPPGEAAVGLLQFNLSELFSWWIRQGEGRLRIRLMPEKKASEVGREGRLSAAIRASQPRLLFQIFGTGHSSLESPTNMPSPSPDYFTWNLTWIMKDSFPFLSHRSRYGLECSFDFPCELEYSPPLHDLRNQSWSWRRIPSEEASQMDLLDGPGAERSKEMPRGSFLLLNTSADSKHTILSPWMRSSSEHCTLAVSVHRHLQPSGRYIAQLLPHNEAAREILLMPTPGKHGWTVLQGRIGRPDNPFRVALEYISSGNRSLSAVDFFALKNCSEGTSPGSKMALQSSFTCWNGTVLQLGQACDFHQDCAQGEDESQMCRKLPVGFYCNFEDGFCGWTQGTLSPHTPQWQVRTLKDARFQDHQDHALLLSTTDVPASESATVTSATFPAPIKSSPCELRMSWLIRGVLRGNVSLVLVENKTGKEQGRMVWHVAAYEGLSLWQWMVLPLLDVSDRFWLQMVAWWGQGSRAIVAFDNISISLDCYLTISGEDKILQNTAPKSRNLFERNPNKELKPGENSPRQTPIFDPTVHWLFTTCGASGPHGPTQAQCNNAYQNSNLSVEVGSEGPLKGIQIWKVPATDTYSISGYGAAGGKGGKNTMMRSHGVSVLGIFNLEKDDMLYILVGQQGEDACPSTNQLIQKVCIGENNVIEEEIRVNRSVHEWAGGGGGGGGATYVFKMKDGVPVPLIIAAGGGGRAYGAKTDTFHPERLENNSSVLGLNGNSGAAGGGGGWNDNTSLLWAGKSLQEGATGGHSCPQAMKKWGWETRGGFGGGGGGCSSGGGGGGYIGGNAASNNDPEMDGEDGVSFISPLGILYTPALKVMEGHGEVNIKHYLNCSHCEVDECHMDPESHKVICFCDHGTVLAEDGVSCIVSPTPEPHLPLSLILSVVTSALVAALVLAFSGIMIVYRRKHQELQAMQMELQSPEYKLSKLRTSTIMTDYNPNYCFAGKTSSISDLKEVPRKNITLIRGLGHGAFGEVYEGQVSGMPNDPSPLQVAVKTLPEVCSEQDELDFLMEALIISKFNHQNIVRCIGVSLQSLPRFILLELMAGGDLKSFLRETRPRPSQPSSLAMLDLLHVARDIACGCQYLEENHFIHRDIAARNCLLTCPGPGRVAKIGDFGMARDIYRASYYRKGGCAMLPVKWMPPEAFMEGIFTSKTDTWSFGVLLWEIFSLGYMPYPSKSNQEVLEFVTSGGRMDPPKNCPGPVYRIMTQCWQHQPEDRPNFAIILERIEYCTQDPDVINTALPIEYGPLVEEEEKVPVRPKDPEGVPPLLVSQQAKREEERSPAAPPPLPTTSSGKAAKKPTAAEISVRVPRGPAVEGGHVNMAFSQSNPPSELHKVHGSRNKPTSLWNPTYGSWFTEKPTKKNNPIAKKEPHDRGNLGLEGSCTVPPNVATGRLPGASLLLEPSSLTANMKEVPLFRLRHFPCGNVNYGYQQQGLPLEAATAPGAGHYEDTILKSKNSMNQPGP

[8] = target: T2, ALK tyrosine kinase receptor; test: Inhibition of ALK in human NCI-H3122 cells harboring EML4-fused ALK assessed as reduction in ALK-induced AKT phosphorylation at Ser473 residue up to 3 uM after 2 hrs by immunoblot method; assay type: cell-based
Target sequence in this assay (Q9UM73 19-1620 limits assumed): as above

[9] = tested on: NCI-H1975; test: Antitumor activity against human NCI-H1975 cells xenografted in nu/nu mouse assessed as tumor weight at 10 mg/kg, po qd administered for 21 days (reference value: 6.05g)
[10] = tested on: A549; test: Induction of apoptosis in human A549 cells assessed as increase in cleaved caspase-3 expression level up to 1 uM after 24 hrs by Western blot method; assay type: functional, cell-based
[11] = target: ALK tyrosine kinase receptor (Homo sapiens, UniProt Q9UM73, C1156Y); test: Inhibition of recombinant human N-terminal GST/His6-fused ALK C1156Y mutant expressed in Sf9 insect cells using Tyr 1 peptide as substrate after 1 hr by Z-LYTE assay
[12] = target: T1, Epidermal growth factor receptor; test: Inhibition of EGFR phosphorylation at Y1068 in human NCI-H1975 cells at 30 nM after 4 hrs by immunoblotting method; assay type: cell-based
[13] = species on record: Homo sapiens; test: Selectivity index, ratio of IC50 for recombinant human GST-tagged EGFR L858R mutant to IC50 for recombinant human GST-tagged EGFR T790M mutant
[14] = target: T1, Epidermal growth factor receptor; test: Inhibition of full length EGFR del19 mutant (unknown origin) expressed in mouse BAF3 cells assessed as decrease in cell proliferation after 72 hrs by CellTiter-Glo assay; assay type: cell-based
[15] = target: T2, ALK tyrosine kinase receptor; test: Inhibition of recombinant human wild-type GST-tagged ALK expressed in Baculovirus expression system using Tyr 1 peptide as substrate after 1 hr by Z-LYTE assay
[16] = tested on: NCI-H3122; test: Induction of apoptosis in human NCI-H3122 cells assessed as increase in cleaved caspase-3 expression level at 300 nM after 24 hrs by Western blot method; assay type: functional, cell-based
[17] = tested on: NCI-H3122; test: Antitumor activity against human NCI-H3122 cells xenografted in nu/nu mouse assessed as tumor growth inhibition at 40 mg/kg, po qd administered for 28 days; assay type: functional; conditions: 672 h, read-out: TGI
[18] = tested on: NCI-H1975; test: Induction of apoptosis in human NCI-H1975 cells assessed as increase in cleaved caspase-3 expression level at 300 nM to 1 uM after 24 hrs by Western blot method; assay type: functional, cell-based
[19] = tested on: NCI-H3122; test: Antitumor activity against human NCI-H3122 cells xenografted in po dosed nu/nu mouse assessed as decrease in cell proliferation administered for 28 days by Ki67 staining-based immunohistochemical analysis; assay type: functional, organism-based
[20] = tested on: Mus musculus; test: Toxicity in nu/nu mouse xenografted with human NCI-H1975 cells assessed as change in body weight at 10 to 40 mg/kg, po qd administered for 21 days; conditions: in vivo, 504 h
[21] = AUC (0 to t) in Sprague-Dawley rat at 1 mg/kg, iv; assay type: ADME, organism-based; conditions: in vivo
Outline: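 Rats dosed once intravenously at 1 mg/kg or orally at 10 mg/kg. Plasma exposure parameters derived: AUC0-t, AUC0-∞, MRT(0-t), Cmax, Tmax, T1/2 and oral bioavailability (F%). Values reported as mean ± spread.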

[22] = target: T1, Epidermal growth factor receptor; test: Inhibition of EGFR in human A549 cells assessed as reduction in EGF-induced AKT phosphorylation at Thr308 residue up to 3 uM after 4 hrs by immunoblotting method; assay type: cell-based
[23] = target: Epidermal growth factor receptor (Homo sapiens, UniProt P00533, L858R); test: Inhibition of recombinant human GST-tagged EGFR L858R mutant expressed in Baculovirus expression system using Tyr 4 peptide as substrate after 1 hr in presence of ATP by Z-LYTE assay
[24] = species on record: Homo sapiens; test: Selectivity index, ratio of IC50 for recombinant human wild-type His-tagged EGFR to IC50 for recombinant human GST-tagged EGFR L858R/T790M mutant
[25] = target: ALK tyrosine kinase receptor (Homo sapiens, UniProt Q9UM73, L1196M); test: Inhibition of recombinant human N-terminal GST/His6-fused ALK L1196M mutant expressed in Sf9 insect cells using Tyr 1 peptide as substrate after 1 hr by Z-LYTE assay
[26] = target: T1, Epidermal growth factor receptor; test: Inhibition of EGFR in human A549 cells assessed as reduction in EGF-induced eIF4E phosphorylation at Ser209 residue up to 3 uM after 4 hrs by immunoblotting method; assay type: cell-based
[27] = Oral bioavailability in Sprague-Dawley rat at 10 mg/kg; assay type: ADME, organism-based; conditions: in vivo
Outline: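 Pharmacokinetics in rats given a single dose either intravenously at 1 mg/kg or orally at 10 mg/kg. Plasma parameters derived include AUC0-t, AUC0-∞, MRT(0-t), Cmax, Tmax, T1/2 and oral F (%).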

[28] = tested on: Epidermal growth factor receptor (Homo sapiens), P00533 [C797S]; test: Inhibition of TEL-fused EGFR C797S mutant (unknown origin) expressed in mouse BAF3 cells assessed as decrease in cell proliferation after 72 hrs by CellTiter-Glo assay; assay type: cell-based
[29] = tested on: NCI-H2228; test: Antiproliferative activity against human NCI-H2228 cells harboring EML4-fused ALK varian3 after 72 hrs by CellTiter-Glo assay; assay type: functional; conditions: NCI-H2228, 72 h
[30] = target: T1, Epidermal growth factor receptor; test: Inhibition of recombinant human wild-type His-tagged EGFR expressed in mammalian expression system using Tyr 4 peptide as substrate after 1 hr in presence of ATP by Z-LYTE kinase assay

T1 sequence (P00533 whole entry): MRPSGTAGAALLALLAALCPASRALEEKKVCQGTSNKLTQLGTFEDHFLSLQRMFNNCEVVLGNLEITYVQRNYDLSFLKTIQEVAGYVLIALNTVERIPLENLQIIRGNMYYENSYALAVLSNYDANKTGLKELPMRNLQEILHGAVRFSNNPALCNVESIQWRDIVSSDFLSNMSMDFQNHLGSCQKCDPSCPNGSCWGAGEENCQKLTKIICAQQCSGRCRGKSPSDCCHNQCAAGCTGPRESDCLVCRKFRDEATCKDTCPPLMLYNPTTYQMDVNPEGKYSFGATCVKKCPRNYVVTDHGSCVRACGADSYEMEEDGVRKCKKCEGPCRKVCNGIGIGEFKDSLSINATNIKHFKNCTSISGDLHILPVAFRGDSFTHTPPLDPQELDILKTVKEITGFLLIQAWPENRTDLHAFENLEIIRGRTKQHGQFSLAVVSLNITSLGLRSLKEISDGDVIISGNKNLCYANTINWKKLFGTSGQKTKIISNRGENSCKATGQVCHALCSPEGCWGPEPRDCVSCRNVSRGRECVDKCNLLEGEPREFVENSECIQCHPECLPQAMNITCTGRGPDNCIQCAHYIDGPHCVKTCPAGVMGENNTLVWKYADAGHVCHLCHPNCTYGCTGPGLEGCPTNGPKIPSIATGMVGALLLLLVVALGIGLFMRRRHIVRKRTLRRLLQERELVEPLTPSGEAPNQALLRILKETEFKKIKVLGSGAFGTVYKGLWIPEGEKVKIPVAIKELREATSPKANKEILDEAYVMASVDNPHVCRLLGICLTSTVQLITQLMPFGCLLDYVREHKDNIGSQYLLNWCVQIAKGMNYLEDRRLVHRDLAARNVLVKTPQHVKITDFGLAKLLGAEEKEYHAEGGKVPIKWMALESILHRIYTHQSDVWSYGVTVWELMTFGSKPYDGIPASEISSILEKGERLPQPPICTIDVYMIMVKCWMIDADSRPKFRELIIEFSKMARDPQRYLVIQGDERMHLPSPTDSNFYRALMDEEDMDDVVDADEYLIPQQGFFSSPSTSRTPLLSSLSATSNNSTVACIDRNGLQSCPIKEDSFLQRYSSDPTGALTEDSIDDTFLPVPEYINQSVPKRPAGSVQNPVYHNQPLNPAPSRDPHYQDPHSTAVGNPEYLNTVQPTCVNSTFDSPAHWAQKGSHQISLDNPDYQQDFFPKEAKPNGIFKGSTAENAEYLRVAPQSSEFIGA
Sequence of Epidermal growth factor receptor (Homo sapiens), P00533 [C797S] (P00533 whole entry C797S, the tested form may be a part): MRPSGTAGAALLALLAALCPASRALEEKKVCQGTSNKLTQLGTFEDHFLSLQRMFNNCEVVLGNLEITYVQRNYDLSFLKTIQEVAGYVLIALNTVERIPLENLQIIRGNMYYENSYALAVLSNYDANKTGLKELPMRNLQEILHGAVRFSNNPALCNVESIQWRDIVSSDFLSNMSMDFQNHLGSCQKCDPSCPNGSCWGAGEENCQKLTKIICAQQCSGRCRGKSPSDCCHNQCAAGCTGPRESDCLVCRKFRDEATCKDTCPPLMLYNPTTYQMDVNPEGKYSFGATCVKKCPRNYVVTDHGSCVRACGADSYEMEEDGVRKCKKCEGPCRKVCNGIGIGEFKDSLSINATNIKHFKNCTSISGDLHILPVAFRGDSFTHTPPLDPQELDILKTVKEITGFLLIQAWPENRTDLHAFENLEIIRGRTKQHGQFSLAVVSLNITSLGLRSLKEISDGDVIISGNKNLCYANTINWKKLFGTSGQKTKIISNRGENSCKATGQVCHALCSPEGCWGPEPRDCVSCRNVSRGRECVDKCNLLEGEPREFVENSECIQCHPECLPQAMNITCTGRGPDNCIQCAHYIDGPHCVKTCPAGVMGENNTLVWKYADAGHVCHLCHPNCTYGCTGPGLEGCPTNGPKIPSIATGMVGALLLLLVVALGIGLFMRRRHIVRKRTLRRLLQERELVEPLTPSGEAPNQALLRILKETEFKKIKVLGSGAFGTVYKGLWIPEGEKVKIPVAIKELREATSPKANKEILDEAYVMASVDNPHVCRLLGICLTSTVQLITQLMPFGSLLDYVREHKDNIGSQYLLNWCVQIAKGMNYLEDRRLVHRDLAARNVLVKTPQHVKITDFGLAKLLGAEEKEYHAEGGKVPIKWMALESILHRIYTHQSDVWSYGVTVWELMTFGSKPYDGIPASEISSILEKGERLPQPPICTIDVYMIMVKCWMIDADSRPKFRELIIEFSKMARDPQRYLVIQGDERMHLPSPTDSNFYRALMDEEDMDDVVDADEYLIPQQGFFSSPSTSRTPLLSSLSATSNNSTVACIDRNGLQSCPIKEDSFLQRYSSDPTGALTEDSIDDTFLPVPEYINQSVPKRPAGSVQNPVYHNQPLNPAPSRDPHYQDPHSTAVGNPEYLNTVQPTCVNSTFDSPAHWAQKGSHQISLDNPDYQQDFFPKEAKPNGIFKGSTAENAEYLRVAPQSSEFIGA
Sequence of ALK tyrosine kinase receptor (Homo sapiens, UniProt Q9UM73, L1196M) (Q9UM73 19-1620 L1196M limits assumed): as the sequence (Q9UM73 19-1620 limits assumed) above, with L1178M counted along it
Sequence of ALK tyrosine kinase receptor (Homo sapiens, UniProt Q9UM73, R1275Q) (Q9UM73 19-1620 R1275Q limits assumed): as the sequence (Q9UM73 19-1620 limits assumed) above, with R1257Q counted along it
Sequence of ALK tyrosine kinase receptor (Homo sapiens, UniProt Q9UM73, C1156Y) (Q9UM73 19-1620 C1156Y limits assumed): as the sequence (Q9UM73 19-1620 limits assumed) above, with C1138Y counted along it

In the case of `C=CC(=O)Nc1cc(Nc2ncc(Cl)c(Nc3ccccc3S(=O)(=O)C(C)C)n2)c(OC)cc1N1CCCN(C)CC1`, the RatioGI50 [1] is reported as 15, the inhibition [2] is reported as “Active” and the inhibition [3] is reported as “inactive”. The IC50 [4] was 0.82 nM, the inhibition [5] was “inactive” and the inhibition [6] was “Active”. For the same compound, the inhibition [7] was “Active”, the inhibition [8] was “Active” and the Activity [9] was 1.58 g. For the same compound, the Activity [10] was “inactive”, the IC50 [11] was 1 nM and the inhibition [12] was “Active”. It also gave a Ratio IC50 [13] of 20 to 30, a GI50 [14] of 8.5 nM and an IC50 [15] of 9.8 nM. The Activity [16] was “Active”, the inhibition in vivo at 40 mg/kg [17] was 78.4% and the Activity [18] was “Active”. The Activity [19] was “Dose-dependent effect”, the Activity [20] was “Non-Toxic” and the AUC(0-t) [21] was 707 ng·h/mL. The inhibition [22] was “inactive”, the IC50 [23] was 82.5 nM and the Ratio IC50 [24] was 20 to 30. For the same compound, the IC50 [25] was 0.59 nM, the inhibition [26] was “inactive” and the bioavailability [27] was 16.1%. The GI50 [28] was 230 nM, the GI50 [29] was 28 nM and the IC50 [30] was 108 nM.
